Measurements from ChEMBL document CHEMBL5303300, “EUbOPEN Chemogenomics Library - Multiplex” (2023).
“And” between values parts separate entries of the source, which are not always exact repeats. Equal entries are not always repeated.

Tested on: HEK-293T
Experiment: Multiplex assay against HEK293T
Type: toxicity, cell-based
Details: human, number of replicates 2
Method in brief: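 On a CQ1 microscope at 37°C and 5% CO2, live cells were imaged after compound addition. They had been stained at seeding with Hoechst33342, BioTracker Green Microtubule Cytoskeleton Dye, MitoTracker Red and Annexin V Alexa Fluor 680. CellPathfinder machine-learning gating assigned cells to Hoechst high-intensity objects or normal cells, normal cells to healthy, pyknosed or fragmented nuclei, and pyknosed cells to mitotic or apoptotic. Tubulin, mitochondrial-mass and membrane-permeability phenotypes are per cents of healthy-nucleus cells.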

[1] = 12 h, 1 µM, compound concentration 1 uM
[2] = 12 h, 10 µM, compound concentration 10 uM
[3] = 24 h, 1 µM, compound concentration 1 uM
[4] = 24 h, 10 µM, compound concentration 10 uM
[5] = 48 h, 1 µM, compound concentration 1 uM
[6] = 48 h, 10 µM, compound concentration 10 uM
[7] = 12 h, 0 µM, compound concentration 0 uM
[8] = 24 h, 0 µM, compound concentration 0 uM
[9] = 48 h, 0 µM, compound concentration 0 uM

## CC(C)NC(=O)[C@H]1CCC[C@H]1Nc1nc(Nc2ccc(C(=O)N(C)C3CCN(C)CC3)cc2)ncc1Cl
[1]
  Population Apoptotic (%): 64% and 57%
  Population Fragmented Nuclei (%): 3% and 1%
  Population Healthy Nuclei (%): 79% and 87%
  Population Hoechst High Intensity Objects (%): 7% and 8%
  Population Membrane Permeable-Phenotype (%): 4% and 2%
  Population Mitochondria Different-Phenotype (%): 17% and 15%
  Population Mitotic Cells (%): 35% and 42%
  Population Normal (%): 92% and 91%
  Population Pyknosed Nuclei (%): 16% and 10%
  Population Tubulin-Different-Phenotype (%): 60% and 58%
  Total Cell Count: 568 and 503
[2]
  Population Apoptotic (%): 47% and 56%
  Population Fragmented Nuclei (%): 3% and 2%
  Population Healthy Nuclei (%): 87% and 86%
  Population Hoechst High Intensity Objects (%): 8% and 7%
  Population Membrane Permeable-Phenotype (%): 4%
  Population Mitochondria Different-Phenotype (%): 29% and 30%
  Population Mitotic Cells (%): 52% and 43%
  Population Normal (%): 91% and 92%
  Population Pyknosed Nuclei (%): 9% and 10%
  Population Tubulin-Different-Phenotype (%): 88% and 87%
  Total Cell Count: 520 and 480
[3]
  Population Apoptotic (%): 64% and 61%
  Population Fragmented Nuclei (%): 5% and 6%
  Population Healthy Nuclei (%): 76% and 84%
  Population Hoechst High Intensity Objects (%): 9% and 10%
  Population Membrane Permeable-Phenotype (%): 2%
  Population Mitochondria Different-Phenotype (%): 9% and 5%
  Population Mitotic Cells (%): 35% and 38%
  Population Normal (%): 90% and 89%
  Population Pyknosed Nuclei (%): 17% and 8%
  Population Tubulin-Different-Phenotype (%): 43% and 37%
  Total Cell Count: 653 and 524
[4]
  Population Apoptotic (%): 52% and 54%
  Population Fragmented Nuclei (%): 3% and 4%
  Population Healthy Nuclei (%): 85% and 87%
  Population Hoechst High Intensity Objects (%): 6% and 9%
  Population Membrane Permeable-Phenotype (%): 6% and 3%
  Population Mitochondria Different-Phenotype (%): 16% and 18%
  Population Mitotic Cells (%): 47% and 45%
  Population Normal (%): 93% and 90%
  Population Pyknosed Nuclei (%): 11% and 7%
  Population Tubulin-Different-Phenotype (%): 74% and 81%
  Total Cell Count: 514 and 516
[5]
  Population Apoptotic (%): 68% and 45%
  Population Fragmented Nuclei (%): 9% and 8%
  Population Healthy Nuclei (%): 84% and 89%
  Population Hoechst High Intensity Objects (%): 9% and 10%
  Population Membrane Permeable-Phenotype (%): 3% and 1%
  Population Mitochondria Different-Phenotype (%): 1% and 2%
  Population Mitotic Cells (%): 31% and 54%
  Population Normal (%): 90% and 89%
  Population Pyknosed Nuclei (%): 5% and 2%
  Population Tubulin-Different-Phenotype (%): 22% and 20%
  Total Cell Count: 714 and 606
[6]
  Population Apoptotic (%): 47% and 53%
  Population Fragmented Nuclei (%): 8% and 10%
  Population Healthy Nuclei (%): 84% and 85%
  Population Hoechst High Intensity Objects (%): 10% and 11%
  Population Membrane Permeable-Phenotype (%): 3% and 4%
  Population Mitochondria Different-Phenotype (%): 5%
  Population Mitotic Cells (%): 52% and 46%
  Population Normal (%): 89% and 88%
  Population Pyknosed Nuclei (%): 6% and 4%
  Population Tubulin-Different-Phenotype (%): 67% and 70%
  Total Cell Count: 617 and 637

## COc1cc(C(N)=O)ccc1Nc1ncc2c(n1)N(CCC(C)C)[C@H](C)C(=O)N2C
[7]
  Population Apoptotic (%): 47% and 52%
  Population Fragmented Nuclei (%): 3% and 2%
  Population Healthy Nuclei (%): 86% and 88%
  Population Hoechst High Intensity Objects (%): 2%
  Population Membrane Permeable-Phenotype (%): 4% and 10%
  Population Mitochondria Different-Phenotype (%): 31% and 35%
  Population Mitotic Cells (%): 52% and 47%
  Population Normal (%): 97%
  Population Pyknosed Nuclei (%): 10% and 9%
  Population Tubulin-Different-Phenotype (%): 82% and 95%
  Total Cell Count: 540 and 476
[1]
  Population Apoptotic (%): 62% and 60%
  Population Fragmented Nuclei (%): 1% and 4%
  Population Healthy Nuclei (%): 73% and 75%
  Population Hoechst High Intensity Objects (%): 8% and 7%
  Population Membrane Permeable-Phenotype (%): 2%
  Population Mitochondria Different-Phenotype (%): 38% and 28%
  Population Mitotic Cells (%): 37% and 39%
  Population Normal (%): 91% and 92%
  Population Pyknosed Nuclei (%): 24% and 20%
  Population Tubulin-Different-Phenotype (%): 64% and 58%
  Total Cell Count: 432 and 456
[8]
  Population Apoptotic (%): 67% and 50%
  Population Fragmented Nuclei (%): 4% and 5%
  Population Healthy Nuclei (%): 88%
  Population Hoechst High Intensity Objects (%): 3% and 2%
  Population Membrane Permeable-Phenotype (%): 1% and 2%
  Population Mitochondria Different-Phenotype (%): 44% and 59%
  Population Mitotic Cells (%): 32% and 50%
  Population Normal (%): 96% and 97%
  Population Pyknosed Nuclei (%): 6%
  Population Tubulin-Different-Phenotype (%): 81% and 96%
  Total Cell Count: 464 and 423
[3]
  Population Apoptotic (%): 75% and 68%
  Population Fragmented Nuclei (%): 5%
  Population Healthy Nuclei (%): 69% and 76%
  Population Hoechst High Intensity Objects (%): 8% and 6%
  Population Membrane Permeable-Phenotype (%): 1%
  Population Mitochondria Different-Phenotype (%): 34% and 32%
  Population Mitotic Cells (%): 24% and 31%
  Population Normal (%): 91% and 93%
  Population Pyknosed Nuclei (%): 25% and 18%
  Population Tubulin-Different-Phenotype (%): 38% and 35%
  Total Cell Count: 461 and 420
[9]
  Population Apoptotic (%): 72% and 75%
  Population Fragmented Nuclei (%): 16% and 11%
  Population Healthy Nuclei (%): 78% and 80%
  Population Hoechst High Intensity Objects (%): 3%
  Population Membrane Permeable-Phenotype (%): 1% and 3%
  Population Mitochondria Different-Phenotype (%): 39% and 55%
  Population Mitotic Cells (%): 28% and 24%
  Population Normal (%): 96%
  Population Pyknosed Nuclei (%): 5% and 7%
  Population Tubulin-Different-Phenotype (%): 63% and 89%
  Total Cell Count: 505 and 420
[5]
  Population Apoptotic (%): 72% and 73%
  Population Fragmented Nuclei (%): 8% and 11%
  Population Healthy Nuclei (%): 72% and 76%
  Population Hoechst High Intensity Objects (%): 5% and 4%
  Population Membrane Permeable-Phenotype (%): 1%
  Population Mitochondria Different-Phenotype (%): 14% and 17%
  Population Mitotic Cells (%): 27% and 26%
  Population Normal (%): 94% and 95%
  Population Pyknosed Nuclei (%): 19% and 12%
  Population Tubulin-Different-Phenotype (%): 24% and 20%
  Total Cell Count: 520 and 517

## c1ccc2c(-c3coc4cc(-c5ccc(N6CCNCC6)cc5)cnc34)ccnc2c1
[1]
  Population Apoptotic (%): 49% and 54%
  Population Healthy Nuclei (%): 84% and 87%
  Population Mitotic Cells (%): 50% and 45%
  Population Normal (%): 94%
  Population Pyknosed Nuclei (%): 13% and 10%
  Population Tubulin-Different-Phenotype (%): 46% and 49%
  Total Cell Count: 595 and 552
[2]
  Population Apoptotic (%): 75% and 58%
  Population Healthy Nuclei (%): 32% and 33%
  Population Mitotic Cells (%): 24% and 41%
  Population Normal (%): 82% and 84%
  Population Pyknosed Nuclei (%): 59%
  Population Tubulin-Different-Phenotype (%): 86% and 81%
  Total Cell Count: 394 and 507
[3]
  Population Apoptotic (%): 36% and 45%
  Population Healthy Nuclei (%): 88% and 87%
  Population Mitotic Cells (%): 63% and 54%
  Population Normal (%): 95% and 93%
  Population Pyknosed Nuclei (%): 9%
  Population Tubulin-Different-Phenotype (%): 34% and 40%
  Total Cell Count: 920 and 770
[4]
  Population Apoptotic (%): 85% and 72%
  Population Healthy Nuclei (%): 19% and 24%
  Population Mitotic Cells (%): 14% and 27%
  Population Normal (%): 82% and 80%
  Population Pyknosed Nuclei (%): 71% and 67%
  Population Tubulin-Different-Phenotype (%): 89% and 87%
  Total Cell Count: 387 and 484
[5]
  Population Apoptotic (%): 13% and 18%
  Population Healthy Nuclei (%): 90% and 89%
  Population Mitotic Cells (%): 86% and 81%
  Population Normal (%): 93% and 92%
  Population Pyknosed Nuclei (%): 4% and 5%
  Population Tubulin-Different-Phenotype (%): 18% and 22%
  Total Cell Count: 1932 and 1615
[6]
  Population Apoptotic (%): 90% and 79%
  Population Healthy Nuclei (%): 11% and 23%
  Population Mitotic Cells (%): 9% and 20%
  Population Normal (%): 81% and 79%
  Population Pyknosed Nuclei (%): 74% and 64%
  Population Tubulin-Different-Phenotype (%): 86% and 91%
  Total Cell Count: 372 and 450
